Results on 4 compounds are retold here after PMC3367325 (Journal of Natural Products, 2012).

Read-outs that look alike come from different tables or passages of the source. Peptide text beside a SMILES is read from it. * marks the point of attachment. Cbz = O=C(OCc1ccccc1)*

One data set deals with alpha(2B) adrenoceptor. As to conditions: cited from earlier work.
Another data set has as its system HeLa cells. The data set is described as follows: Accumulation of ubiquitinylated proteins, confocal microscopy. The data set is classed as cell-based, human. As to conditions: 1.0 µM, 2 h, versus vehicle, p =0.001.
For data set [1], the target named is T1, human 20S proteasome (CT-L activity) (Homo sapiens, UniProt P28074).
Data set [2] has as its target human 20S proteasome (T-L activity) (Homo sapiens, UniProt Q99436). The data set is described as follows: Tryptic-like. As to conditions: purified human 20S proteasome. The format is biochemical.
The conditions of data set [3]: pH of greater than seven; has been reported, no reference given; cited from earlier work.
The next data set in a line: Aggregation assay. The format is physicochemical. As to conditions: 1 to 10 µM.
Data set [4] has as its target T1, human 20S proteasome (CT-L activity). The data set is described as follows: IC50 pre- and post-centrifugation of palau’amine in reaction buffer. The data set is classed as biochemical. Particulars: 15,000g for 30 min, supernatant. In short, it runs like this:
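Test compound in reaction buffer was spun at 15000g for 30 min, and the IC50 was compared with that of unspun material. CT-L assay: 1 nM purified human 20S proteasome in 50 mM Tris-HCl pH 7.5 with 0.03% SDS and Suc-LLVY-AMC at its Km, at 37 °C. AMC fluorescence (ex 380/em 460 nm) was read each minute for 30 min, and the maximal rate gave activity.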

The target is the same in data set [5]. The data set is described as follows: Chymotryptic-like. The format is biochemical. Particulars: purified human 20S proteasome.

For the compound `NC1=N[C@]23CCCN2C(=O)c2cc(Br)c(Br)n2[C@@H]3N1` (racemic) [(±) -2, ±-dibromophakellin], in the data set on alpha(2B) adrenoceptor, the “Activity against the alpha(2B) adrenoceptor” value is “agonist activity”.
For `NC[C@@H]1[C@H]2CN3C(=O)c4cccn4[C@@H]4NC(N)=N[C@@]43[C@@H]2[C@]2(N=C(N)N[C@H]2O)[C@H]1Cl.O=C(O)C(F)(F)F` (racemic) [(±) - 1, palau’amine], in the data set on HeLa cells, the “Accumulation of ubiquitinylated proteins (ubiquitin-Alexa 546 red fluorescence)” value is reported as “robust increase”. In addition, in data set [1] (1 µM MG-132, 1 µM epoxomicin, 10 µM palau’amine, 1 nM 20S), the “CT-L proteolytic activity of 20S proteasome pre-washing” value is recorded as “complete abrogation”. In data set [1] (kinetic analysis and washing experiments), the “Binding mechanism to the 20S proteasome” value was “irreversible-type”. The “CT-L proteolytic activity of 20S proteasome post-washing” value in data set [1] (washed with 500 volumes of reaction buffer) is “complete abrogation”. The “Effect on T-L activity of the proteasome” value in data set [2] is “did not affect”. The “Stability at pH greater than seven (reported)” value in data set [3] was “unstable”. Further, the Formation of aggregates entry in “Aggregation assay” is “not to form aggregates”. Besides, in data set [4], the “Change in CT-L IC50 post-centrifugation versus pre-centrifugation” value is on record as “no significant change”.
As to `CC(C)C[C@@H](C=O)NC(=O)[C@H](CC(C)C)NC(=O)[C@H](CC(C)C)NC(=O)OCc1ccccc1` [MG-132, reference compound] (Cbz-Leu-Leu-Leu-aldehyde), in data set [1], the “CT-L proteolytic activity of 20S proteasome post-washing” value is “almost completely restored” and the “CT-L proteolytic activity of 20S proteasome pre-washing” value is recorded as “completely abrogated”.
In the case of `O=c1c2cc(Br)c(Br)n2cc2n1CCC2` [compound 4], the “Inhibition of the proteasome (all activities)” value in data set [5] is reported as “devoid of all activity”.
